Data taken from ChEMBL document CHEMBL4513216, “Probing the Open Global Health Chemical Diversity Library for Multistage-Active Starting Points for Next-Generation Antimalarials” (ACS Infect Dis, 2020).

Assay: Toxicity liver stage against HepG2, at 10uM
Type: cell-based
Design: test concentration 10 uM, cell line HepG2-A16-CD81EGFP
Details: human, HepG2-A16-CD81EGFP cells; read-out: INHIBITION
Method in brief: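 Uninfected HepG2-A16-CD81EGFP cells, 3 × 10^3 per well, 1536-well, plated on prespotted compound at 10 μM final, parasite-free screening media added to match infected plates; puromycin 10 μM positive, DMSO 0.5% negative; run in parallel with 48 h PbLuc assay at 37 °C, 5% CO2; viability by CellTiter-Glo luminescence, normalized to controls.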

| SMILES | cytotoxicity at 10 µM [%] |
| --- | --- |
| O=C(NC[C@H]1OC[C@@H](NCc2ccc(F)cc2)[C@@H]1O)N1CCOCC1 | 1.17 |
| COC(=O)[C@@H]1Cc2ncn(C)c2CN1S(=O)(=O)Cc1ccccc1 | -0.861 |
| Cn1nc(-c2ccccc2)cc1[C@H]1CN2CC[C@H]1C[C@@H]2CNS(C)(=O)=O | 1.82 |
| O=C(Nc1ccccc1)[C@H]1O[C@H](CCN2CCCCC2)CC[C@@H]1O | -1.36 |
| CC1(C)CNC(=O)CN(C(=O)Cc2ccccc2)C1 | -6.92 |
| O=C(Cc1cnc(-n2cccc2)s1)NCCCO | -3.14 |
| Cc1nc(C)c(CC(=O)NCc2ccc(F)cc2)s1 | 8.05 |
| Cc1n[nH]c2nc(-c3cccc(Cl)c3)cc(C(=O)O)c12 | -1.05 |
| O=c1ccc(-n2ccnc2)nn1CCNS(=O)(=O)c1ccc(F)c(Cl)c1 | -4.39 |
| CNC(=O)c1nnn(-c2ccccc2F)c1-c1ccccn1 | -4.21 |
| CC(C)C(=O)N1CCC2(CC1)NC(=O)[C@H]1CN(C(=O)N(C)C)C[C@H]12 | 3.03 |
| O=c1ccc2c(n1Cc1cccnc1)CCC(NCc1cccnc1)C2 (stereo not given) | 19.2 |
| CN(C)C(=O)N1CC2(CCOCC2)c2cc(NS(=O)(=O)C3CC3)ccc21 | -7.15 |
| COCCN1CCc2ncc(CN(C)C)n2CC1 | -0.0807 |
| CNC(=O)[C@@H]1COC[C@H]2CN(C(=O)c3ccc(OC)cc3)C[C@H]21 | 9.48 |
| CS(=O)(=O)N1CCCC12CCCN(S(=O)(=O)c1cccc(F)c1)C2 (stereo not given) | 0.88 |
| CCc1cccc(NC(=O)N2CCn3cnc(COC)c3C2)c1 | 5.35 |
| CNC(=O)CN1CCOCC2(CCCN(Cc3ccoc3)C2)C1 (stereo not given) | 6.65 |
| O=C(NC1CCCC1)C1Cc2nc(-c3ccsc3)sc2N1CC1CC1 (stereo not given) | 16.6 |
| COc1ccccc1C1SCC(=O)Nc2c1c(=O)[nH]n2C1CCCCC1 (stereo not given) | -1.2 |
| Cn1nc(CNC(=O)C2CCCC2)cc1C1CC1 | -0.265 |
| Cc1cc(C(F)(F)F)nn1C(C)C(=O)Nc1ccncc1 (stereo not given) | 3.1 |
| CN1CCC(c2cccc(NCc3ccncc3)n2)CC1 | 6.08 |
| Cc1cc(-c2cnc(N3CCOCC3)nc2-c2cccnc2C)on1 | -21.4 |
| CCN1CCCC(c2cc(Nc3cnccn3)nc(C)n2)C1 (stereo not given) | -12.9 |
| Cc1ccc(CC(=O)N(C)CC2(O)CCCN(c3ccccn3)C2)s1 (stereo not given) | -14.1 |
| O=C1Nc2ccccc2CC12CCCN2Cc1cccnc1 (stereo not given) | 7.27 |

| SMILES | cytotoxicity at 10 µM [%] |
| --- | --- |
| CNC(=O)c1ccc(CN(C)C(=O)Nc2nnc(C(C)C)s2)cc1 | -14 |
| CNC(=O)CNC(=O)Nc1ccc(F)c(Br)c1 | 7.92 |
| Cc1cccc(NC(=O)CNC(=O)c2ccccc2F)c1 | -1.24 |
| O=C1NCCCC1NC(=O)C1(c2cccc(Cl)c2)CCC1 (stereo not given) | -2.09 |
| CN1CCN(CC(NCc2ccc(F)cc2)c2ccccc2)CC1 (stereo not given) | -15.7 |
| Cc1nc(CN2CCN(C(=O)Cc3cccc(Cl)c3)CC2)no1 | -4.76 |
| CCCc1cc(NC2CCc3nc(C)nn3C2)n2ncnc2n1 (stereo not given) | -10.4 |
| O=C(COc1ccc(-c2ccccc2)nc1)NCC1CC1 | 6.8 |
| CCc1cnc(CN(C)C2CCN(CCCS(=O)(=O)NC)C2)o1 (stereo not given) | 7.82 |
| O=C(c1csc(-c2ncccn2)n1)N1CCN2CCCCC2C1 (stereo not given) | 4.55 |
| O=C(c1nc(=O)[nH][nH]1)N1CCCCCC1 | 14.1 |
| Cc1ccc(Cl)cc1S(=O)(=O)NCc1cnc(N(C)C)n1C | 5.17 |
| Cc1noc(C(C)NC(=O)[C@@H](C)NC(=O)OC(C)(C)C)n1 (stereo not given in full) | 5.81 |
| CCc1nc(CN2CCN(C(=O)c3csc(C(C)C)n3)CC2)no1 | 11.3 |
| CSc1ccc(OC(C)C(=O)Nc2c(C)n[nH]c2C)cc1 (stereo not given) | 6.8 |
| Cc1cc(C2CCCN(C(=O)c3c(C)noc3C)C2)n[nH]1 (stereo not given) | -6.63 |
| CNC(=O)[C@@H]1C[C@H]2CN(Cc3ccc(C)o3)C[C@H]2N1C(C)=O | -103 |
| CCCc1nccn1-c1cccc(CN2CCCC2)c1 | -4.87 |
| CCN1CCN(C[C@@H]2CN(c3ncccc3F)C[C@@H]2CO)CC1 | -6.45 |
| CCC[C@H]1CN(S(=O)(=O)c2ccccc2)C[C@@H]1N | 1.35 |
| N#Cc1ccc(N2CCC(c3nccn3Cc3cscn3)CC2)nc1 | -7.01 |
| CCN1CCC(CNC(=O)C(c2ccc(F)cc2)N(C)C)(N(C)C)CC1 (stereo not given) | -0.288 |
| CCNC(=O)[C@@H]1C[C@H](N)CN1C(=O)Cc1cc(C)ccc1C | 2.43 |
| Fc1ccc(Cn2ncc3c2CN(c2ncccn2)C3)cc1 | 1.5 |
| CCC(=O)N1CCN(C(=O)Nc2cccc(C#N)c2)[C@H]2CS(=O)(=O)C[C@H]21 | -46 |
| CCc1c(C)sc(NC(=O)CN2CCOCC2)c1C(=O)OC | 19.3 |
| COc1ccc(C)cc1CC(=O)NS(=O)(=O)c1ccc(C(N)=O)cc1 | 8 |

| SMILES | cytotoxicity at 10 µM [%] |
| --- | --- |
| CN(Cc1ccc(F)cc1)C(=O)Nc1cccnc1N1CCCC1 | -4.26 |
| COCc1nc(C(=O)NS(=O)(=O)c2ccc(F)cc2F)cs1 | -8.51 |
| CC(C)CNC(=O)c1cccc(CN2CCc3c(ncn3C)C2)c1 | -6.98 |
| Cc1cc2n(n1)CC(CNCc1ccc(N3CCOCC3)nc1)CN2 (stereo not given) | -15.3 |
| Cc1ccc(NC2CCN(C(=O)c3ccc(C#N)cc3)CC2)nn1 | -4.28 |
| Cc1cc(NS(=O)(=O)c2ccc(C(=O)O)cc2F)ccc1F | -1.96 |
| COc1cc(C)ccc1OCC(=O)NS(=O)(=O)c1ccc(Br)s1 | -7.72 |
| CC(=O)N(Cc1ncc(C)o1)C1CCN(Cc2sc(C)nc2C)C1 (stereo not given) | -19.8 |
| CCc1nc(C2CCCN(C(=O)CC3CCOCC3)C2)no1 (stereo not given) | -15.3 |
| CCc1nc(CN2CCCN(CC(=O)Nc3cccnc3)CC2)no1 | -17.4 |
| CC(=O)NCc1ccc(C(=O)N2CCCC2c2cnn(C)c2)o1 (stereo not given) | -8.67 |
| O=C(c1ccccn1)N1CCC2(CC1)COC(COCC1CCCC1)C2 (stereo not given) | -1.18 |
| Cn1cc(C(=O)NCc2cn3c(n2)CN(CC2CCCC2)CC3)cn1 | 7.17 |
| CN(Cc1cccnc1)[C@@H]1CN(C(=O)c2ccoc2)[C@@H]2CCCO[C@H]12 | -1.81 |
| CCOCC1CN(Cc2cccnc2OC)Cc2cnn(C)c21 (stereo not given) | -1.6 |
| O=C1CC(c2ccccc2)C2(CCN(Cc3nccs3)CC2)N1 (stereo not given) | 4.67 |
| Cc1ccc(CN2CCC[C@@H]3CN(C(=O)c4ccco4)C[C@@H]32)s1 | -1.05 |
| Cc1cc(C(=O)N2CC[C@@H](N(C)C)[C@@H]2Cc2ccccc2)no1 | -0.567 |
| Cc1ccc(CN2CCC3(CC2)CN(c2cnn(C)c2)C(=O)CO3)o1 | 2.96 |
| COc1ccc(CN2C[C@@H]3CN(Cc4ccncc4)C[C@@H]3C2=O)cc1 | -3.86 |
| CN(C)c1ncc(-c2cc(C(=O)NCCC#N)n(CC3CC3)c2)cn1 | 1.29 |
| CN1C(=O)CCCC12CCCN(Cc1cccs1)C2 (stereo not given) | -0.302 |
| Cc1ccsc1CNC1CCCc2c1cnn2C (stereo not given) | 2.27 |
| COCCN1CC[C@]2(CN(Cc3ccccn3)C[C@H]2C)C1=O | 8.86 |
| O=C(c1n[nH]c2c1CN(C1CCOCC1)CC2)N1CCCC1 | -2.39 |
| CN(C)[C@@H]1CN(Cc2ccco2)C[C@@H]2CCCO[C@@H]21 | 2.75 |
